Experimental data: ChEMBL document CHEMBL1140337, “Synthesis and structure-activity relationships of a new series of retinoid-related biphenyl-4-ylacrylic acids endowed with antiproliferative and proapoptotic activity” (J Med Chem, 2005)

Assays:
IGROV-1 [1] = assay: Percent level of apoptosis induced by 72 hr of exposure with IC80 in (IGROV-1) human ovarian carcinoma cells; format: functional
[2] = Concentration of compound required for inhibition of (IGROV-1/Pt1) human cisplatin resistant ovarian carcinoma cell growth by 50%; format: functional
Outline: (§1)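 Ovarian carcinoma cells in log-phase growth seeded in duplicate; drug added 24 h after seeding, cells harvested after 72 h of exposure and counted with a cell counter. IC50 = concentration giving 50% fewer cells than untreated control. Where SD is reported, mean of three independent experiments.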

IGROV-1 [3] = assay: Concentration of compound required for inhibition of (IGROV-1) human ovarian carcinoma cell growth by 50%; format: functional, cell-based; outline: as §1
NB-4 = assay: Concentration of compound required for inhibition of (NB4) human promyelocytic leukemia cell growth by 50%; format: functional, cell-based
Outline: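 Leukemia cells exposed to drug for 24 h; growth inhibition assessed by cell counting at 72 h. IC50 = concentration reducing cell number 50% versus untreated control. Where SD is given, mean of three independent experiments.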

[4] = Effective concentration against retinoic acid receptor alpha in COS-7 cells co-expressing DR5-tk-CAT reporter; format: cell-based
Outline: (§2)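 COS-7 cells transfected with the relevant RAR isoform (alpha, beta or gamma) plus a DR5-tk-CAT reporter. 24 h post-transfection, cells treated 24 h with increasing compound concentrations. CAT activity measured in cell extracts, normalized to a beta-galactosidase transfection control.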

[5] = Effective concentration against retinoic acid receptor gamma in COS-7 cells co-expressing DR5-tk-CAT reporter; format: cell-based; outline: as §2
[6] = Percent level of apoptosis induced by 72 hr of exposure with IC80 in (IGROV-1/Pt1) human cisplatin resistant ovarian carcinoma cells; format: functional
[7] = biological target: T1, Retinoic acid receptor beta (Homo sapiens, UniProt P10826); assay: Effective concentration against retinoic acid receptor beta in COS-7 cells co-expressing DR5-tk-CAT reporter; format: cell-based; outline: as §2
T1 sequence (P10826 whole entry): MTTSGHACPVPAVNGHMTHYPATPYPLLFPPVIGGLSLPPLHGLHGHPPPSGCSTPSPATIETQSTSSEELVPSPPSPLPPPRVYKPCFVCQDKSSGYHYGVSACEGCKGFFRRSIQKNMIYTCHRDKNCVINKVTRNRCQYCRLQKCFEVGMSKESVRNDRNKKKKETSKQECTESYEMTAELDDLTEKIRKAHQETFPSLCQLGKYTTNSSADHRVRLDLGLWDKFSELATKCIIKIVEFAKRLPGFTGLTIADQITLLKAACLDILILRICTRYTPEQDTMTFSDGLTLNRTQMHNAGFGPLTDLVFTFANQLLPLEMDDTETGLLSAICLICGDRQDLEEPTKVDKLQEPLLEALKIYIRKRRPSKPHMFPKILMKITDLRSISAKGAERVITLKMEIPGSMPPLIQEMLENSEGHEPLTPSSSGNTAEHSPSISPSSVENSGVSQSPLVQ

[8] = biological target: T1, Retinoic acid receptor beta; assay: Effective concentration against retinoic acid receptor beta in COS-7 cells co-expressing DR5-tk-CAT reporter; value range (7.5-41.1); format: cell-based; outline: as §2
[9] = Effective concentration against retinoic acid receptor alpha in COS-7 cells co-expressing DR5-tk-CAT reporter; value range (5.6-59.1); format: cell-based; outline: as §2
[10] = Effective concentration against retinoic acid receptor gamma in COS-7 cells co-expressing DR5-tk-CAT reporter; value range (0.6-1.5); format: cell-based; outline: as §2
[11] = Effective concentration against retinoic acid receptor alpha in COS-7 cells co-expressing DR5-tk-CAT reporter; value range (4.6-8.9); format: cell-based; outline: as §2
[12] = Effective concentration against retinoic acid receptor gamma in COS-7 cells co-expressing DR5-tk-CAT reporter; value range (0.1-0.5); format: cell-based; outline: as §2
[13] = biological target: T1, Retinoic acid receptor beta; assay: Effective concentration against retinoic acid receptor beta in COS-7 cells co-expressing DR5-tk-CAT reporter; value range (3.9-7.2); format: cell-based; outline: as §2
[14] = Effective concentration against retinoic acid receptor gamma in COS-7 cells co-expressing DR5-tk-CAT reporter; value range (0.8-2.4); format: cell-based; outline: as §2
[15] = Effective concentration against retinoic acid receptor alpha in COS-7 cells co-expressing DR5-tk-CAT reporter; value range (13.9-29.7); format: cell-based; outline: as §2
[16] = biological target: T1, Retinoic acid receptor beta; assay: Effective concentration against retinoic acid receptor beta in COS-7 cells co-expressing DR5-tk-CAT reporter; value range (6.1-9.8); format: cell-based; outline: as §2
[17] = Effective concentration against retinoic acid receptor alpha in COS-7 cells co-expressing DR5-tk-CAT reporter; value range (0.1-0.4); format: cell-based; outline: as §2
[18] = biological target: T1, Retinoic acid receptor beta; assay: Effective concentration against retinoic acid receptor beta in COS-7 cells co-expressing DR5-tk-CAT reporter; value range (0.1-0.3); format: cell-based
[19] = Effective concentration against retinoic acid receptor gamma in COS-7 cells co-expressing DR5-tk-CAT reporter; value range (0.1-0.3); format: cell-based; outline: as §2

Row | SMILES | Apoptosis (IGROV-1 [1]) | IC50 [2] | IC50 (IGROV-1 [3]) | IC50 (NB-4) | other results
1 | O=C(O)/C=C/c1ccc(-c2ccc(O)c(C34CC5CC(CC(C5)C3)C4)c2)c(Cl)c1 | 74% | 0.73 µM | 0.58 µM | 0.2 µM | 
2 | COC(=O)/C=C/c1ccc(-c2ccc(O)c(C34CC5CC(CC(C5)C3)C4)c2)cc1 |  | 3.5 µM | 0.61 µM | 18.2 µM | 
3 | O=C(O)/C=C/c1ccc2c(ccc3cc(O)c(C45CC6CC(CC(C6)C4)C5)cc32)c1 |  | 2.1 µM | 2.2 µM | 1.5 µM | 
4 | O=P(O)(O)/C=C/c1ccc(-c2ccc(O)c(C34CC5CC(CC(C5)C3)C4)c2)cc1 |  | > 20 µM | > 20 µM | > 200 µM | 
5 | C/C(=C\c1ccc(-c2ccc(O)c(C34CC5CC(CC(C5)C3)C4)c2)cc1)C(=O)O |  | 10 µM | 7.19 µM | 2.3 µM | 
6 | O=C(O)/C=C/c1ccc(-c2ccc(O)cc2)cc1 | 3% | 156 µM | 89 µM | 78.7 µM | EC50 [4]: > 100 µM; EC50 [5]: > 100 µM; Apoptosis [6]: 1%; EC50 [7]: > 100 µM
7 | CC(C)(C)c1cc(-c2ccc(/C=C/C(=O)O)cc2)ccc1O |  | 30 µM | 30 µM | 42.3 µM | 
8 | Nc1ccccc1NC(=O)/C=C/c1ccc(-c2ccc(O)c(C34CC5CC(CC(C5)C3)C4)c2)cc1 | 8% | 2 µM | 2.1 µM | 1.8 µM | EC50 [8]: 17.6 µM; EC50 [9]: 18.2 µM; EC50 [10]: 0.9 µM
9 | O=C(O)C#Cc1ccc(-c2ccc(O)c(C34CC5CC(CC(C5)C3)C4)c2)cc1 | 52% | 1.52 µM | 1.15 µM | 1.2 µM | 
10 | O=C(O)/C=C/c1ccc(-c2ccc(O)c(CC3CCCCC3)c2)cc1 | 25% | 2.3 µM | 2.58 µM | 2.2 µM | EC50 [11]: 6.4 µM; EC50 [12]: 0.2 µM; Apoptosis [6]: 9%; EC50 [13]: 5.3 µM
11 | CC1(c2cc(-c3ccc(/C=C/C(=O)O)cc3)ccc2O)CCCCCCCCCCC1 |  |  | 3.57 µM |  | 
12 | O=C(O)c1ccc(-c2ccc(O)c(C34CC5CC(CC(C5)C3)C4)c2)cc1 |  | > 3 µM | > 3 µM | 35.2 µM | 
13 | O=C(/C=C/c1ccc(-c2ccc(O)c(C34CC5CC(CC(C5)C3)C4)c2)cc1)Nc1ccc(O)cc1 | 2% | 10.5 µM | 6.6 µM | 2 µM | EC50 [14]: 1.4 µM; EC50 [15]: 20.3 µM; EC50 [16]: 7.7 µM
14 | O=C(O)/C=C/c1ccc(-c2ccc(O)c(-c3ccccc3)c2)cc1 | 7% | 12.5 µM | 19 µM | 45.3 µM | EC50 [4]: > 100 µM; EC50 [5]: > 100 µM; Apoptosis [6]: 1%; EC50 [7]: > 100 µM
15 | CCOP(=O)(/C=C/c1ccc(-c2ccc(O)c(C34CC5CC(CC(C5)C3)C4)c2)cc1)OCC |  | > 20 µM | 19.7 µM | 1.7 µM | 
16 | O=C(O)/C=C/c1ccc(-c2ccc(O)c(Cl)c2)cc1 |  |  | 26 µM |  | 
17 | OC/C=C/c1ccc(-c2ccc(O)c(C34CC5CC(CC(C5)C3)C4)c2)cc1 |  | 10.6 µM | 10.8 µM | 9.1 µM | 
18 | O=C(O)/C(F)=C/c1ccc(-c2ccc(O)c(C34CC5CC(CC(C5)C3)C4)c2)cc1 |  | 0.63 µM | 0.37 µM | 0.081 µM | 
19 | O=Cc1cc(/C=C/C(=O)O)ccc1-c1ccc(O)c(C23CC4CC(CC(C4)C2)C3)c1 | 44% | 2.63 µM | 1.28 µM | 1.05 µM | 
20 | O=C(O)C1CC1c1ccc(-c2ccc(O)c(C34CC5CC(CC(C5)C3)C4)c2)cc1 (stereo not given) |  | > 20 µM | > 20 µM | 39.4 µM | 
21 | C/C(=C\C(=O)O)c1ccc(-c2ccc(O)c(C34CC5CC(CC(C5)C3)C4)c2)cc1 | 26% | 16.6 µM | 9.97 µM | 6.7 µM | 
22 | Cc1cc(O)c(C23CC4CC(CC(C4)C2)C3)cc1-c1ccc(/C=C/C(=O)O)cc1 |  | 2.92 µM | 1.14 µM | 1.7 µM | 
23 | O=C(O)/C(F)=C\c1ccc(-c2ccc(O)c(C34CC5CC(CC(C5)C3)C4)c2)cc1 |  | > 3 µM | > 3 µM | 22.4 µM | 
24 | O=C(O)/C=C/c1ccc(-c2cc(O)cc(C34CC5CC(CC(C5)C3)C4)c2)cc1 |  |  | 1.31 µM | 1.2 µM | 
25 | N#C/C=C/c1ccc(-c2ccc(O)c(C34CC5CC(CC(C5)C3)C4)c2)cc1 | 2% | 12.7 µM | 8.3 µM | 14.3 µM | 
26 | O=C(O)/C=C/c1ccc(-c2ccc(C34CC5CC(CC(C5)C3)C4)c(O)c2)cc1 | 23% |  | 6.13 µM | > 10 µM | 
27 | O=C(O)/C=C/c1ccc(-c2ccc(O)c(C34CC5CC(CC(C5)C3)C4)c2)cc1F | 47% | 0.43 µM | 0.2 µM | 0.17 µM | 
28 | O=C(O)CCc1ccc(-c2ccc(O)c(C34CC5CC(CC(C5)C3)C4)c2)cc1 | 26% | 44.5 µM | 48.4 µM | 63.6 µM | 
29 | O=C(O)/C=C/c1ccc(-c2ccc(O)c(C34CC5CC(CC(C5)C3)C4)c2)cc1 [ADAROTENE] | 65% | 0.4 µM |  | 0.082 µM | EC50 [17]: 0.2 µM; EC50 [18]: 0.2 µM; Apoptosis [6]: 30%; EC50 [19]: 0.1 µM
30 | O=C(O)c1ccc2cc(-c3ccc(O)c(C45CC6CC(CC(C6)C4)C5)c3)ccc2c1 [O-DEMETHYLATED ADAPALENE] | 38% | 0.62 µM |  | 0.4 µM | Apoptosis [6]: 25%
